Experiments:
[1] = Lipophilicity, logD of compound at pH 7.4 by retention time-based reverse phase chromatographic analysis; format: physicochemical; settings: buffer
Plasma = assay: Drug uptake in APP-transgenic Tg2576 mouse plasma at 3 to 6 mg/kg, po administered as multiple dose by LC/MS/MS analysis; format: ADME, organism-based; settings: in vivo
[2] = Drug uptake in C57BL/6J mouse plasma at 6 mg/kg, po after 3 hrs by LC/MS/MS analysis; format: ADME, organism-based
Outline: (§1)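 Male C57BL/6J mice, 9 weeks old, fed, n = 3, given a single oral dose of 6 mg/kg in 0.5% methylcellulose. Plasma and cortex collected at 3 h. Cortex homogenized in saline. Samples deproteinized with MeCN containing an internal standard, then diluted in ammonium formate/acetonitrile with 0.2% formic acid for analysis.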

Cortex [3] = assay: Drug uptake in APP-transgenic Tg2576 mouse cortex at 3 to 6 mg/kg, po administered as multiple dose by LC/MS/MS analysis; format: ADME, organism-based; settings: in vivo
Cortex [4] = assay: Drug uptake in APP-transgenic Tg2576 mouse cortex at 3 to 6 mg/kg, po administered as single dose after 18 hrs by LC/MS/MS analysis; format: ADME, organism-based; settings: in vivo, BLD = below limit of detection
[5] = Drug uptake in C57BL/6J mouse cortex at 6 mg/kg, po after 3 hrs by LC/MS/MS analysis; format: ADME, organism-based; settings: read-out: Drug uptake; outline: as §1

SMILES | chromatographic logD [1] | other results
COc1cc(-c2nnc3n2CCCC32COc3ccccc3N(CC(F)(F)F)C2=O)ccc1-c1cnc(C)o1 (configuration not stated) | 2.5 | –
COc1cc(-c2nnc3n2CCCC3(Oc2cc(F)c(F)c(F)c2)C(C)(C)O)ccc1-c1cnc(C)o1 (configuration not stated) | 3.2 | –
COc1cc(-c2nnc3n2CCCC32OCc3c(cccc3C(F)(F)F)N(CC(F)(F)F)C2=O)ccc1-c1cnc(C)o1 (configuration not stated) | 2.9 | –
COc1cc(-c2nnc3n2CCCC32Cc3ccccc3N(CC(F)(F)F)C2=O)ccc1-c1cnc(C)o1 (configuration not stated) | 2.4 | –
COc1cc(-c2nnc3n2CCCC3(Oc2ccc(F)c(F)c2)C(C)(C)O)ccc1-c1cnc(C)o1 (configuration not stated) | 2.8 | –
COc1cc(-c2nnc3n2CCCC3(Cc2ccc(F)c(F)c2)C(N)=O)ccc1-c1cnc(C)o1 (configuration not stated) | 2.3 | –
COc1cc(-c2nnc3n2CCCC32OCc3c(Cl)cccc3N(CC(F)(F)F)C2=O)ccc1-c1cnc(C)o1 (configuration not stated) | 2.8 | –
COc1cc(-c2nnc3n2CCCC3(CO)Cc2ccc(F)c(F)c2)ccc1-c1cnc(C)o1 (configuration not stated) | 2.5 | –
COc1cc(-c2nnc3n2CCCC3(CNC(C)=O)c2ccc(Cl)c(Cl)c2)ccc1-c1cnc(C)o1 (configuration not stated) | 3.2 | –
COc1cc(-c2nnc3n2CCCC3(CN)c2ccc(Cl)c(Cl)c2)ccc1-c1cnc(C)o1 (configuration not stated) | 3.1 | –
COc1cc(-c2nnc3n2CCCC32OCc3ccccc3N(CC(F)(F)F)C2=O)ccc1-c1cnc(C)o1 (configuration not stated) | 2.2 | –
COc1cc(-c2nnc3n2CCCC32C(=O)N(CC(F)(F)F)c3ccccc32)ccc1-c1cnc(C)o1 (configuration not stated) | 2.2 | –
COc1cc(-c2nnc3n2CCCC3(c2ccc(Cl)c(Cl)c2)C(C)(C)O)ccc1-c1cnc(C)o1 (configuration not stated) | 3.7 | –
COc1cc(-c2nnc3n2CCC[C@]3(Oc2cc(F)c(F)c(F)c2)C(C)(C)O)ccc1-c1cnc(C)o1 | 3.2 | Drug uptake (Plasma): Not Active; concentration at 3 h [2]: 3310 ng/mL; Drug uptake (Cortex [3]): Not Active; Drug uptake (Cortex [4]): BLD; concentration at 3 h [5]: 677 ng/g
COc1cc(-c2nnc3n2CCC[C@@]3(Oc2cc(F)c(F)c(F)c2)C(C)(C)O)ccc1-c1cnc(C)o1 | 3.2 | –
COc1cc(-c2nnc3n2CCCC3(Cc2ccc(F)c(F)c2)C(C)=O)ccc1-c1cnc(C)o1 (configuration not stated) | 2.6 | –
COc1cc(-c2nnc3n2CCCC3(OC)c2ccc(Cl)c(Cl)c2)ccc1-c1cnc(C)o1 (configuration not stated) | 3.7 | –
COc1cc(-c2nnc3n2CCCC3(c2ccc(F)c(F)c2)C(C)(C)O)ccc1-c1cnc(C)o1 (configuration not stated) | 2.9 | –
COc1cc(-c2nnc3n2CCCC3(O)c2ccc(Cl)c(Cl)c2)ccc1-c1cnc(C)o1 (configuration not stated) | 2.9 | –
COc1cc(-c2nnc3n2CCCC3(Cc2ccc(F)c(F)c2)C(C)(C)O)ccc1-c1cnc(C)o1 (configuration not stated) | 3 | –
COc1cc(-c2nnc3n2CCCC3(Cc2ccc(F)c(F)c2)C(=O)N(C)CC(F)(F)F)ccc1-c1cnc(C)o1 (configuration not stated) | 2.9 | –
COc1cc(-c2nnc3n2CCCC3(Cc2ccc(F)c(F)c2)C(=O)NCC(F)(F)F)ccc1-c1cnc(C)o1 (configuration not stated) | 3 | –

— ChEMBL document CHEMBL3813595, “Discovery of novel 5,6,7,8-tetrahydro[1,2,4]triazolo[4,3-a]pyridine derivatives as γ-secretase modulators (Part 2)” (Bioorg Med Chem, 2016)
